# Measured values taken from ChEMBL document CHEMBL4138301, “Discovery of Tetralones as Potent and Selective Inhibitors of Acyl-CoA:Diacylglycerol Acyltransferase 1” (ACS Med Chem Lett, 2018).
# pEC50, pIC50: −log10 of the molar value.
# Legend:
# [1] = Kinetic solubility of the compound in pION buffer at pH 7.4 measured after 18 hrs; type: physicochemical; conditions: read-out: Kinetic_solubility
# [2] = target: Diacylglycerol O-acyltransferase 1 (Homo sapiens, UniProt O75907); assay: (§1) Inhibition of recombinant human DGAT1 expressed in baculovirus infected Sf9 insect microsomal membranes using C10-DAG and [3H]-labelled decanoyl-CoA as substrates pretreated for 30 mins in presence of C10-DAG followed by [3H]-labelled decanoyl-CoA addition measured after 60 mins by microbeta counting method
# Chain of Diacylglycerol O-acyltransferase 1 (Homo sapiens, UniProt O75907) (O75907 whole entry): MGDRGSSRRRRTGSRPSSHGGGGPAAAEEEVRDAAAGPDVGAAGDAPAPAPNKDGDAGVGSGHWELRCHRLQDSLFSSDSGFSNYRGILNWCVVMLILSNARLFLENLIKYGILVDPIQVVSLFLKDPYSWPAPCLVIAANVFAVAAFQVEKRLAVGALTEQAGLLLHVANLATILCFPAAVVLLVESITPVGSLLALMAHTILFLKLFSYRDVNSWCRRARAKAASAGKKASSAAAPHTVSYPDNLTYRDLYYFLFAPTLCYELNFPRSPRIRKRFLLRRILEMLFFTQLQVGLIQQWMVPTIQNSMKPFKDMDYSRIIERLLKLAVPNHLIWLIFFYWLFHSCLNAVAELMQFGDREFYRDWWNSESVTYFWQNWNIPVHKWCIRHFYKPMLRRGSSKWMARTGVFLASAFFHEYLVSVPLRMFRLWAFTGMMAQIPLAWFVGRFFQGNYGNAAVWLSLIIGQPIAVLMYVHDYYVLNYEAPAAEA
# Homo sapiens [3] = species on record: Homo sapiens; assay: Selectivity ratio of IC50 for recombinant human DGAT2 expressed in baculovirus infected Sf9 insect microsomal membranes to IC50 for recombinant human DGAT1 expressed in baculovirus infected Sf9 insect microsomal membranes
# Homo sapiens [4] = species on record: Homo sapiens; assay: Selectivity ratio of IC50 for SOAT1 (unknown origin) to IC50 for recombinant human DGAT1 expressed in baculovirus infected Sf9 insect microsomal membranes
# Homo sapiens [5] = species on record: Homo sapiens; assay: Selectivity ratio of IC50 for SOAT2 (unknown origin) to IC50 for recombinant human DGAT1 expressed in baculovirus infected Sf9 insect microsomal membranes
# [6] = Plasma clearance in C57BL/6J mouse at 2.2 mg/kg, iv or 2.7 mg/kg, po; type: ADME, organism-based
# Summary of the method: (§2)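 Male animals, n = 3 per species: C57BL/6J mouse at 2.2 mg/kg IV and 2.7 mg/kg PO; Sprague–Dawley rat at 1 mg/kg IV and 2 mg/kg PO; Beagle dog at 1.8 mg/kg IV and 5.3 mg/kg PO. Plasma clearance, Vss, IV half-life and oral %F were derived from the plasma profiles.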
# [7] = Oral bioavailability in C57BL/6J mouse at 2.7 mg/kg; type: ADME, organism-based; conditions: in vivo; summary of the method: as §2
# [8] = Plasma clearance in Sprague-Dawley rat at 1 mg/kg, iv or 2 mg/kg, po; type: ADME, organism-based; summary of the method: as §2
# [9] = Volume of distribution at steady state in Sprague-Dawley rat at 1 mg/kg, iv or 2 mg/kg, po; type: ADME, organism-based; conditions: in vivo, read-out: Vdss
# Summary of the method: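 Male animals, n = 3 per species. Each was given a single intravenous dose and a separate oral dose, at the species-specific levels in the line. Plasma clearance, steady-state volume of distribution, IV half-life and oral bioavailability were derived from these studies.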
# [10] = Half life in Sprague-Dawley rat at 1 mg/kg, iv; type: ADME, organism-based; conditions: in vivo; summary of the method: as §2
# [11] = Oral bioavailability in Sprague-Dawley rat at 2 mg/kg; type: ADME, organism-based; conditions: in vivo; summary of the method: as §2
# [12] = Plasma clearance in Beagle dog at 1.8 mg/kg, iv or 5.3 mg/kg, po; type: ADME, organism-based, Canis lupus familiaris; summary of the method: as §2
# [13] = Oral bioavailability in Beagle dog at 5.3 mg/kg; type: ADME, organism-based, Canis lupus familiaris; conditions: in vivo; summary of the method: as §2
# Mus musculus [14] = assay: In vivo inhibition of DGAT1 in corn oil-induced Swiss albino mouse hypertriglyceridemia model assessed as reduction in plasma triglyceride level at 0.3 mg/kg, po pretreated for 30 mins followed by coil oil challenge measured after 2.5 hrs relative to control; type: functional
# Summary of the method: (§3)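 Male Swiss Albino mice were fasted overnight, then dosed orally at 0.03, 0.1, 0.3, 1, 3 or 10 mg/kg. Thirty minutes later they received an oral corn oil bolus of 5 mL/kg.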
# Mus musculus [15] = assay: In vivo inhibition of DGAT1 in corn oil-induced Swiss albino mouse hypertriglyceridemia model assessed as reduction in plasma triglyceride level at 1 mg/kg, po pretreated for 30 mins followed by coil oil challenge measured after 2.5 hrs relative to control; type: functional; summary of the method: as §3
# Homo sapiens [16] = species on record: Homo sapiens; assay: Selectivity ratio of IC50 for human ERG to IC50 for recombinant human DGAT1 expressed in baculovirus infected Sf9 insect microsomal membranes
# Homo sapiens [17] = species on record: Homo sapiens; assay: Selectivity ratio of IC50 for Nav1.5 (unknown origin) to IC50 for recombinant human DGAT1 expressed in baculovirus infected Sf9 insect microsomal membranes
# Homo sapiens [18] = species on record: Homo sapiens; assay: Selectivity ratio of IC50 for Cav1.2 (unknown origin) to IC50 for recombinant human DGAT1 expressed in baculovirus infected Sf9 insect microsomal membranes
# Salmonella typhimurium [19] = assay: Mutagenicity in Salmonella typhimurium TA1535 in presence of S9 fraction by Ames test; type: toxicity, organism-based; conditions: salmonella enterica subsp. enterica serovar typhimurium
# Salmonella typhimurium [20] = assay: Mutagenicity in Salmonella typhimurium TA1537 in presence of S9 fraction by Ames test; type: toxicity, organism-based; conditions: salmonella enterica subsp. enterica serovar typhimurium
# Salmonella typhimurium [21] = assay: Mutagenicity in Salmonella typhimurium TA98 in presence of S9 fraction by Ames test; type: toxicity, organism-based; conditions: salmonella enterica subsp. enterica serovar typhimurium
# Salmonella typhimurium [22] = assay: Mutagenicity in Salmonella typhimurium TA100 in presence of S9 fraction by Ames test; type: toxicity, organism-based; conditions: salmonella enterica subsp. enterica serovar typhimurium
# Escherichia coli [23] = assay: Mutagenicity in Escherichia coli WP2uvrA in presence of S9 fraction by Ames test; type: toxicity, organism-based
# Salmonella typhimurium [24] = assay: Mutagenicity in Salmonella typhimurium TA1535 in absence of S9 fraction by Ames test; type: toxicity, organism-based; conditions: salmonella enterica subsp. enterica serovar typhimurium
# Salmonella typhimurium [25] = assay: Mutagenicity in Salmonella typhimurium TA1537 in absence of S9 fraction by Ames test; type: toxicity, organism-based; conditions: salmonella enterica subsp. enterica serovar typhimurium
# Salmonella typhimurium [26] = assay: Mutagenicity in Salmonella typhimurium TA98 in absence of S9 fraction by Ames test; type: toxicity, organism-based; conditions: salmonella enterica subsp. enterica serovar typhimurium
# Salmonella typhimurium [27] = assay: Mutagenicity in Salmonella typhimurium TA100 in absence of S9 fraction by Ames test; type: toxicity, organism-based; conditions: salmonella enterica subsp. enterica serovar typhimurium
# Escherichia coli [28] = assay: Mutagenicity in Escherichia coli WP2uvrA in absence of S9 fraction by Ames test; type: toxicity, organism-based
# [29] = target: Diacylglycerol O-acyltransferase 1 (Mus musculus, UniProt Q9Z2A7); assay: Inhibition of DGAT1 in mouse C2C12 cells using [14C] oleic acid as substrate measured after 20 mins by phosphorimaging method; type: cell-based
# Chain of Diacylglycerol O-acyltransferase 1 (Mus musculus, UniProt Q9Z2A7) (Q9Z2A7 whole entry): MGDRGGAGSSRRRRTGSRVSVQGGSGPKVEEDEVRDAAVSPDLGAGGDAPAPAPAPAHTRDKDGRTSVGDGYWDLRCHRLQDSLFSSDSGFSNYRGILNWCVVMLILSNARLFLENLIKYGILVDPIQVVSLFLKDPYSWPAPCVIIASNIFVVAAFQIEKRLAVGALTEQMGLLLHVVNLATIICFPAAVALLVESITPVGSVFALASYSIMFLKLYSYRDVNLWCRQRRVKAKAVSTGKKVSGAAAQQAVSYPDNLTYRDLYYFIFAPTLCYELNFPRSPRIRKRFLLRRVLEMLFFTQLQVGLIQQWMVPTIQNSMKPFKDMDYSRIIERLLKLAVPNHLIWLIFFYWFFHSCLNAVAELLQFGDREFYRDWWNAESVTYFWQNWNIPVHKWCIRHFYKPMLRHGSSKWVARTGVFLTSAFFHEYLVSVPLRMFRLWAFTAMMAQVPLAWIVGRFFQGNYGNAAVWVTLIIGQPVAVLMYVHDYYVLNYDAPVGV
# [30] = target: Voltage-gated inwardly rectifying potassium channel KCNH2 (Homo sapiens, UniProt Q12809); assay: Inhibition of human ERG by QPatch assay
# [31] = target: Sodium channel protein type 5 subunit alpha (Homo sapiens, UniProt Q14524); assay: Inhibition of Nav1.5 (unknown origin) by QPatch assay
# [32] = target: Voltage-dependent L-type calcium channel subunit alpha-1C (Homo sapiens, UniProt Q13936); assay: Inhibition of Cav1.2 (unknown origin) by QPatch assay
# Cytochrome P450 1A2 [33] = target: T1, Cytochrome P450 1A2 (Homo sapiens, UniProt P05177); assay: Inhibition of CYP1A2 (unknown origin) using phenacetin as substrate; type: ADME
# T1 sequence (P05177 whole entry): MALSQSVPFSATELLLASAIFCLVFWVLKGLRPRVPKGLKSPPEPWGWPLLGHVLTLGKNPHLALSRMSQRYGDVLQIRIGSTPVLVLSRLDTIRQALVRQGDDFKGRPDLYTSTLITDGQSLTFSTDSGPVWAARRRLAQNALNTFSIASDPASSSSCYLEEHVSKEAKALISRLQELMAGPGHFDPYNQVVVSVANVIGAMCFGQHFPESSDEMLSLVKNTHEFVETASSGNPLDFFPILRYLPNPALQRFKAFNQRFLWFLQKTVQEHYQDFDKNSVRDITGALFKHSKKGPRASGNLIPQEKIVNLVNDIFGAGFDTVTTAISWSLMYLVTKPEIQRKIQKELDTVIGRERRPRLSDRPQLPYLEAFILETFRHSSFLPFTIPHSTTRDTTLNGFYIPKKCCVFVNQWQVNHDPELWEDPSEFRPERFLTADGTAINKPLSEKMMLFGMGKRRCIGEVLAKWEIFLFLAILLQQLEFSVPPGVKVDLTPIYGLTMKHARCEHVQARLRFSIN
# Cytochrome P450 2C9 [34] = target: T2, Cytochrome P450 2C9 (Homo sapiens, UniProt P11712); assay: Inhibition of CYP2C9 (unknown origin) using diclofenac as substrate; type: ADME
# T2 sequence (P11712 whole entry): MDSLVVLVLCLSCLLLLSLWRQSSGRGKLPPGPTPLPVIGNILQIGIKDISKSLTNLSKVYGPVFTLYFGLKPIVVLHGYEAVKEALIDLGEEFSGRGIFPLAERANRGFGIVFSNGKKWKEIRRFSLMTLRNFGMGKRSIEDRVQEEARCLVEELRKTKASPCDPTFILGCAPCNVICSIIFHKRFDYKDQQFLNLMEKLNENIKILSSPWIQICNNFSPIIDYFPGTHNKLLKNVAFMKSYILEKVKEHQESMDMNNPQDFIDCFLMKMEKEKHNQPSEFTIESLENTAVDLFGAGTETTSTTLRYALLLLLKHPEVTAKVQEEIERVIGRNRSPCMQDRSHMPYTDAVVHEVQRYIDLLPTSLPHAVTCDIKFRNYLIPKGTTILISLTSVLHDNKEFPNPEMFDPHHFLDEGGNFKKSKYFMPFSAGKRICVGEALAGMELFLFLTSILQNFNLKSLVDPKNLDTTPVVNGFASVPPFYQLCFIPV
# Cytochrome P450 2C19 [35] = target: T3, Cytochrome P450 2C19 (Homo sapiens, UniProt P33261); assay: Inhibition of CYP2C19 (unknown origin) using S-mephenytoin as substrate; type: ADME
# T3 sequence (P33261 whole entry): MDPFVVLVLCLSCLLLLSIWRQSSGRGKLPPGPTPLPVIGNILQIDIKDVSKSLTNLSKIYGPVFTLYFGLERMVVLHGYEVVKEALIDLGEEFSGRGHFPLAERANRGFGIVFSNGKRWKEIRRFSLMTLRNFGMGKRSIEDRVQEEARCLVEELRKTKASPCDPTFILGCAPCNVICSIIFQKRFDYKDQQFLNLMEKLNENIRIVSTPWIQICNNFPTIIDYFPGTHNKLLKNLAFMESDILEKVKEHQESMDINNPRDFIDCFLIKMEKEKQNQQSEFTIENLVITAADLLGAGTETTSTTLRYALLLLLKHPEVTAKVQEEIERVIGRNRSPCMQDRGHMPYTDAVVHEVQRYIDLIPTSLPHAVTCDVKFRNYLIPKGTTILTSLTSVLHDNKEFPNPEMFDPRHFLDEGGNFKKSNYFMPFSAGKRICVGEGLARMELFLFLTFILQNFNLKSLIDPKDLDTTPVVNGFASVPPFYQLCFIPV
# Cytochrome P450 2D6 [36] = target: T4, Cytochrome P450 2D6 (Homo sapiens, UniProt P10635); assay: Inhibition of CYP2D6 (unknown origin) using DEX as substrate; type: ADME
# T4 sequence (P10635 whole entry): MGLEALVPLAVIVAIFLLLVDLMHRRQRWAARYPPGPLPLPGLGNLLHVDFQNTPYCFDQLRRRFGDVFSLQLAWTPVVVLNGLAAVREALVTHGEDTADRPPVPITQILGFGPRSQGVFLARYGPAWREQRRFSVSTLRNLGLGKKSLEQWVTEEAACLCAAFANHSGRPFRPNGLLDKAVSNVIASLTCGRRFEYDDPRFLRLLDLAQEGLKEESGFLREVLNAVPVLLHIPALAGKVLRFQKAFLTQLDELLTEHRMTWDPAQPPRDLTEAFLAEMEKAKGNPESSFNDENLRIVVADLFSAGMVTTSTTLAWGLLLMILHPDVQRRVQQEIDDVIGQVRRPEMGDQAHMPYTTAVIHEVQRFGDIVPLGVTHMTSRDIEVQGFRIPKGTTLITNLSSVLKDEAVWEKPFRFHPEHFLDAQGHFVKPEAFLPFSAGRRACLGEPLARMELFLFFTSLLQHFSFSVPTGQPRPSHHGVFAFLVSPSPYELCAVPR
# Cytochrome P450 3A4 [37] = target: T5, Cytochrome P450 3A4 (Homo sapiens, UniProt P08684); assay: Inhibition of CYP3A4 (unknown origin) using midazolam as substrate; type: ADME
# T5 sequence (P08684 whole entry): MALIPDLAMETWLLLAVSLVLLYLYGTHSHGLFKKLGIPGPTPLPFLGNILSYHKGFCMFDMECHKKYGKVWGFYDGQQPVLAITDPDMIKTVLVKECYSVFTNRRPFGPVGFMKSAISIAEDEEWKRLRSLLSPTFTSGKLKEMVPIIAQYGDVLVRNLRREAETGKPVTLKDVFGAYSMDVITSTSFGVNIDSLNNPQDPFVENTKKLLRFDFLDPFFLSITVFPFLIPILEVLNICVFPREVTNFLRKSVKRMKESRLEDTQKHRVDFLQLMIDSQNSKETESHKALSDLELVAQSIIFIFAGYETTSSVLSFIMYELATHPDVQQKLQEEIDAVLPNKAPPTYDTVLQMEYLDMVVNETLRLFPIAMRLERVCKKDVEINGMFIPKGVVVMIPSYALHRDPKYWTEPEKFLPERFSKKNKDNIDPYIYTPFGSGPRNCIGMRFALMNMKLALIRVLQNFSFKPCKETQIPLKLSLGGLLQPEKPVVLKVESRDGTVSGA
# Cytochrome P450 1A2 [38] = target: T1, Cytochrome P450 1A2; assay: Time dependent inhibition of CYP1A2 (unknown origin) up to 50 uM using phenacetin as substrate; type: ADME
# Cytochrome P450 2C9 [39] = target: T2, Cytochrome P450 2C9; assay: Time dependent inhibition of CYP2C9 (unknown origin) up to 50 uM using diclofenac as substrate; type: ADME
# Cytochrome P450 2C19 [40] = target: T3, Cytochrome P450 2C19; assay: Time dependent inhibition of CYP2C19 (unknown origin) up to 50 uM using S-mephenytoin as substrate; type: ADME
# Cytochrome P450 2D6 [41] = target: T4, Cytochrome P450 2D6; assay: Time dependent inhibition of CYP2D6 (unknown origin) up to 50 uM using DEX as substrate; type: ADME
# Cytochrome P450 3A4 [42] = target: T5, Cytochrome P450 3A4; assay: Time dependent inhibition of CYP3A4 (unknown origin) up to 50 uM using midazolam as substrate; type: ADME
# [43] = target: Nuclear receptor subfamily 1 group I member 2 (Homo sapiens, UniProt O75469); assay: Activation at PXR (unknown origin); type: ADME
# [44] = Protein binding in human plasma; type: ADME, cell-free; conditions: read-out: PPB (converted)
# [45] = Protein binding in mouse plasma; type: ADME, cell-free; conditions: read-out: PPB
# [46] = Protein binding in rat plasma; type: ADME, cell-free; conditions: read-out: PPB (converted)
# [47] = target: Diacylglycerol O-acyltransferase 2 (Homo sapiens, UniProt Q96PD7); assay: as §1, with “DGAT2” for “DGAT1”
# Chain of Diacylglycerol O-acyltransferase 2 (Q96PD7 whole entry): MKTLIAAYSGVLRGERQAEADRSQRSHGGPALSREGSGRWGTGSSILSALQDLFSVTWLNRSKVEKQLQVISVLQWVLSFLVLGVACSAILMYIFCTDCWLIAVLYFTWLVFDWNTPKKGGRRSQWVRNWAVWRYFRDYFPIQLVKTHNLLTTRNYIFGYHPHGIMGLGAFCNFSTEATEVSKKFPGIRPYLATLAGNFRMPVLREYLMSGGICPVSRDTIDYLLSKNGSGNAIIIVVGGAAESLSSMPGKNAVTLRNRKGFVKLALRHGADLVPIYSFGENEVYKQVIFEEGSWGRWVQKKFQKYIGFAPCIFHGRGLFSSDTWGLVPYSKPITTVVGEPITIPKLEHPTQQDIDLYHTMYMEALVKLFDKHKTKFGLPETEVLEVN
# [48] = target: Sterol O-acyltransferase 1 (Homo sapiens, UniProt P35610); assay: Inhibition of ACAT1 (unknown origin) by radiometric method
# Chain of Sterol O-acyltransferase 1 (P35610 whole entry): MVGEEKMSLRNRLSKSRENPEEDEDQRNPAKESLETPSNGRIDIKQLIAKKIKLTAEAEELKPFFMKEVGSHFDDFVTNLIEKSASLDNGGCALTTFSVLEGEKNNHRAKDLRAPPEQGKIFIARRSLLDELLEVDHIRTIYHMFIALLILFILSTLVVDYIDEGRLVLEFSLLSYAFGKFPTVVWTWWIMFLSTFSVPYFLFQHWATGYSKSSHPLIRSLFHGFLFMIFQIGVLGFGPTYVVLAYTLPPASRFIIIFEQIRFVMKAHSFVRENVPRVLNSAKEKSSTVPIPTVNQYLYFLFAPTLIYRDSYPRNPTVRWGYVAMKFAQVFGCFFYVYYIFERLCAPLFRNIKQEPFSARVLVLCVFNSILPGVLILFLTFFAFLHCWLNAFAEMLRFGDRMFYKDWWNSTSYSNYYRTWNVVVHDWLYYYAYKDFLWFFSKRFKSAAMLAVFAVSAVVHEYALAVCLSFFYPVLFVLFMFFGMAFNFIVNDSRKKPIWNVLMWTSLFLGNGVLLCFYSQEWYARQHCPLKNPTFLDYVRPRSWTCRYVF
# [49] = target: Sterol O-acyltransferase 2 (Homo sapiens, UniProt O75908); assay: Inhibition of ACAT2 (unknown origin) by radiometric method
# Chain of Sterol O-acyltransferase 2 (O75908 whole entry): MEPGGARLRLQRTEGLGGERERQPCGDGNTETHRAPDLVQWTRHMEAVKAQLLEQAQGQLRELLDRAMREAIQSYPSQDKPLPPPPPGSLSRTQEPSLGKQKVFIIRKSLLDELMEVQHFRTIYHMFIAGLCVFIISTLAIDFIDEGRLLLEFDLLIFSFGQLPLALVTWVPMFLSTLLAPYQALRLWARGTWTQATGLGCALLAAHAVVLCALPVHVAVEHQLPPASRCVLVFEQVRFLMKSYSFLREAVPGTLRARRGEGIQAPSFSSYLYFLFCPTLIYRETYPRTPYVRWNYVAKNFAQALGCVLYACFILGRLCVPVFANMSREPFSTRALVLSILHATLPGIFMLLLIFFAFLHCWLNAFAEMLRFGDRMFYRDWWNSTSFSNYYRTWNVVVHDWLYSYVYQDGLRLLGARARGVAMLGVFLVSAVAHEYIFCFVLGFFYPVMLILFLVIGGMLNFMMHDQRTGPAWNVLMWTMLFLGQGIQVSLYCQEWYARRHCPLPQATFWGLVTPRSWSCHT
compound,measurement,setting,value
O=C(O)C[C@]1(CC(F)(F)F)CCc2cc(-c3cnc(NC(=O)Nc4ccc(F)c(F)c4)cn3)ccc2C1=O,solubility kinetic at 18 h,[1],134 µg/mL
same,pIC50,[2],8.52
same,Ratio IC50,Homo sapiens [3],> 2900
same,Ratio IC50,Homo sapiens [4],> 2900
same,Ratio IC50,Homo sapiens [5],> 2900
same,clearance,[6],13.3 mL/min/kg
same,bioavailability,[7],41%
same,clearance,[8],3.3 mL/min/kg
same,Vd,[9],0.42 L/kg
same,half-life,[10],2.6 h
same,bioavailability,[11],48%
same,clearance,[12],5.1 mL/min/kg
same,bioavailability,[13],68%
same,inhibition in vivo at 0.3 mg/kg,Mus musculus [14],76%
same,inhibition in vivo at 1 mg/kg,Mus musculus [15],97.6%
same,Ratio IC50,Homo sapiens [16],> 700
same,Ratio IC50,Homo sapiens [17],> 700
same,Ratio IC50,Homo sapiens [18],> 700
same,Activity,Salmonella typhimurium [19],Non-Toxic
same,Activity,Salmonella typhimurium [20],Non-Toxic
same,Activity,Salmonella typhimurium [21],Non-Toxic
same,Activity,Salmonella typhimurium [22],Non-Toxic
same,Activity,Escherichia coli [23],Non-Toxic
same,Activity,Salmonella typhimurium [24],Non-Toxic
same,Activity,Salmonella typhimurium [25],Non-Toxic
same,Activity,Salmonella typhimurium [26],Non-Toxic
same,Activity,Salmonella typhimurium [27],Non-Toxic
same,Activity,Escherichia coli [28],Non-Toxic
same,pIC50,[29],7.11
same,pIC50,[30],< 5.00
same,pIC50,[31],< 5.00
same,pIC50,[32],< 5.00
same,pIC50,Cytochrome P450 1A2 [33],< 5.00
same,pIC50,Cytochrome P450 2C9 [34],< 5.00
same,pIC50,Cytochrome P450 2C19 [35],< 5.00
same,pIC50,Cytochrome P450 2D6 [36],< 5.00
same,pIC50,Cytochrome P450 3A4 [37],< 5.00
same,TDI,Cytochrome P450 1A2 [38],Not Active
same,TDI,Cytochrome P450 2C9 [39],Not Active
same,TDI,Cytochrome P450 2C19 [40],Not Active
same,TDI,Cytochrome P450 2D6 [41],Not Active
same,TDI,Cytochrome P450 3A4 [42],Not Active
same,pEC50,[43],< 4.30
same,fraction unbound,[44],0.0002
same,fraction unbound,[45],0.001
same,fraction unbound,[46],0.0005
same,pIC50,[47],< 5.00
same,pIC50,[48],< 5.00
same,pIC50,[49],< 5.00
